From PubChem
INS promoter act: TRM-6 insulin promoter activation | TRM-6 cells, insulin promoter eGFP reporter, imaging; plate-scaled: unstimulated 0, stimulated control 100 | activation, % at 2 µM | hit rate 0.81% among 130,000 | AID 1296;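 active means activation at 2 µM above a set limit, confirmed on inspection of the cell images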;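 further: share of cells whose green reporter signal exceeds an intensity cutoff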
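Material: Human fetal islet-derived TRM-6 cells with tamoxifen-inducible insulin promoter–eGFP reporter | Medium: Low-glucose (5.5 mM) medium with tamoxifen | Probe or stimulus: Tamoxifen inducer, 0.75 µM, in seeding medium | Schedule: Tamoxifen pre-incubation 15 h overnight, then compound exposure 48 h at 37 °C | Detection: High-content imaging of fixed cells with Hoechst nuclear stain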
Numbers stand for hits; 0 = inactive. The entries come from a sample that favours hits as a whole.

SMILES	INS promoter act
O=c1[nH]c(=O)n(C2CCCCC2)c(O)c1C1NCCc2ccccc21 (configuration not stated)	0
CCCNc1nc(OC)nc(N2CC3CC(C2)c2cccc(=O)n2C3)n1 (configuration not stated)	0
Cn1c(=O)n(C)c2cc([N+](=O)[O-])c(N3CCNCC3)cc21	0
Cc1ccc2c(c1)N(CCC(=O)N1CCC3(CC1)OCCO3)C(=O)CO2	0
Cc1cc2ccccc2c(=O)n1CC(=O)NCC(=O)N1CCC2(CC1)OCCO2	0
CCOC(=O)c1ccc(N=Cc2c(O)n(-c3ccccc3F)c(=S)[nH]c2=O)cc1	0
[O-][n+]1onc2c1CCC1N(O)CCC21O (configuration not stated)	0
CC(=O)N(C1=NCCCS1)c1ccccc1Cl	0
Nc1ccc(Cl)cc1C(=O)c1ccccc1Cl	433
CN(C)CCCN=Cc1c(O)n(CCc2ccccc2)c(=O)[nH]c1=O	0
CCC1CCCCN1P(=O)(c1ccc(C)o1)C(C)(C)C (configuration not stated)	0
Cc1sc2nc(COC(=O)Cc3ccccc3)[nH]c(=O)c2c1C	0
O=C(c1cc(-c2ccccc2)on1)N1CCC2(CC1)OCCO2	0
CCCC(=O)OCC[N+](C)(C)C	0
Cc1ccccc1NC1(C#N)CCCCC1	0
CN1/C(=C\C=C\C2=[N+](C)c3ccc4ccccc4c3C2(C)C)C(C)(C)c2ccccc21	151
CC1CCC/C=C/C2CC(O)CC2C(O)/C=C/C(=O)O1 (configuration not stated)	228
c1ccc(C2CC3CC(c4ccco4)N2O3)cc1 (configuration not stated)	0
CSc1ncc(Cl)c(C(=O)O)n1 (tested in a mixture with another compound)	0
CN1CCN(Cc2ccccc2Sc2ccccc2)CC1	0
CC(C)C[C@H](NC(=O)[C@@H]1CCCN1C(=O)[C@@H](N)Cc1ccc(O)cc1)C(=O)NCC(N)=O	0
CC(Cc1ccccc1)[n+]1cc(/N=C(\[O-])N(C)C)on1 (configuration not stated)	0
COC(=NC1CCCC1)C(O)c1c[nH]c2ccccc12 (configuration not stated)	667
CC1CCC[C@H](O)CCCCCc2cc(O)cc(O)c2C(=O)O1 (some centres not stated)	0
CC(=Nc1c(C)n(C)n(-c2ccccc2)c1=O)c1c(O)n(Cc2ccccc2)c(=O)[nH]c1=O	0
SMILES	INS promoter act
CCOC(=O)[C@]1(C#N)[C@@H]2C=CC(C(C)=O)=CN2[C@@H](C(N)=O)[C@@H]1c1ccsc1	0
O=C1C2CCN(CC2)C1Cc1ccc(OCCOc2ccccc2)cc1 (configuration not stated)	0
CN1/C(=C\C=C2C(=O)NC(=O)NC2=O)C(C)(C)c2ccccc21	0
COC(=O)CC1NC2CCCCC2NC1=O (configuration not stated)	0
CCP(=S)(CC)c1ccc(N(C)C)cc1	396
Cc1cc(C)nc(-n2c(C)nc3cc(Cl)ccc3c2=O)c1	0
O=C(c1ccc2c(c1)OCO2)C1CCCN(Cc2ccccn2)C1 (configuration not stated)	0
CC12CCC3C(CC=C4CC5(CCC43C)OCCO5)C1CCC2=O (configuration not stated)	0
Cc1ccc(S(=O)(=O)CC(C)(O)C(=O)Nc2cccc(C(F)(F)F)c2)cc1 (configuration not stated)	212
CCN(CC)c1ccc(/C=N/c2sc3c(c2C#N)C2CCN3CC2)c(O)c1	285
C[N+]12CCC(CC1)C(C(O)(c1ccccc1)c1cccs1)C2 (configuration not stated)	0
C=CCn1c(=O)c(C=Nc2cccnc2Cl)c(O)n(CCCC)c1=O	0
Cc1ccc(CS(=O)(=O)CCC(=O)N2CCC3(CC2)OCCO3)cc1	0
O=C(CNS(=O)(=O)c1cccs1)N1CCC2(CC1)OCCO2	0
CC12CN3C(O)C(C)(C1)CC(C)(C2)C3O (configuration not stated)	0
C=CCC1(CN2CCCCCC2=O)C(=O)NC(=O)NC1=O	0
CN1CCN(/N=C/c2c(O)n(C)c(=O)n(C)c2=O)CC1	0
CCN(CC)c1ccc(N=Cc2c(O)n(-c3cc(OC)ccc3OC)c(=O)[nH]c2=O)cc1	650
Cc1ccc(OCC(=O)NCCN2CCN(C(=O)COc3ccc(C)cc3)CC2)cc1	0
COc1c(C)cc(C(=O)C2CCCN(Cc3ccccn3)C2)cc1C (configuration not stated)	319
CC(=O)N1N=C2C3CCN(CC3)C2C1c1cccc2ccccc12 (configuration not stated)	0
Cc1ccc(Cc2c(C)nc3nc(SCC(=O)N4CCC5(CC4)OCCO5)nn3c2C)cc1	125
CN(C)c1cccc2c(C#N)ccc(N(C)C)c12	0
OC(CNC1CCCCC1)C(F)(F)F (configuration not stated)	0
O=C(NCc1ccc(C(=O)N2CCC3(CC2)OCCO3)cc1)c1cccc(Br)c1	227
SMILES	INS promoter act
O=C(C1CC(c2ccc(Cl)c(Cl)c2)=NO1)N1CCC2(CC1)OCCO2 (configuration not stated)	0
Cc1ccc(-n2c(O)c(/C=N/N3CCCCC3c3cccnc3)c(=O)[nH]c2=S)cc1 (configuration not stated)	0
CC1(C)CC(=O)C=C(NCCN2CCN(C(=O)Cc3ccc(Cl)cc3)CC2)C1	0
Cc1c(N=Cc2c(O)n(CCc3ccc(F)cc3)c(=O)[nH]c2=O)c(=O)n(-c2ccccc2)n1C	400
COP(=O)(OC)C(NC(=O)C(C)(C)C)=C(Cl)Cl	0
CCC(C)NC(=O)CN1C(=O)CN=C(c2ccccc2)c2ccccc21 (configuration not stated)	0
Cc1nn(Cc2ccccc2)c(C)c1C(=O)OCC(=O)NC1CCS(=O)(=O)C1 (configuration not stated)	0
Cc1ccc(S(=O)(=O)NC(Cc2cnc[nH]2)C(=O)O)cc1 (configuration not stated)	0
CSc1ccc(C(=O)C2CCCN(Cc3cc4ccccc4[nH]3)C2)cc1 (configuration not stated)	0
C=CC(C)C(C(=O)c1ccccc1)N(C)C (configuration not stated)	0
O=[N+]([O-])[N-][n+]1cnn(Cc2ccc(Cl)cc2)c1	141
COc1ccc(N=Cc2c(O)n(-c3ccc(C)cc3)c(=O)[nH]c2=O)cc1	0
CN1C(=O)N(C)C(=O)C2(Cc3c(ccc4ccccc34)N(C)C2)C1=O	129
CCSP1(=S)N=C(N2CCOCC2)C(C#N)=C2CCCN21 (configuration not stated)	0
O=C(COc1ccc(Cl)cc1)N1CCN(Cc2ccc([N+](=O)[O-])cc2)CC1	0
COc1ccccc1Cn1c(SCC#N)nc2cc(C(=O)N3CCC4(CC3)OCCO4)ccc2c1=O	0
Cc1nn(-c2ccccc2)c(Cl)c1C1C(C#N)=C(N)Oc2c1c(=O)oc1ccccc21 (configuration not stated)	0
Nc1ccc(C2(c3ccc(N)cc3)CN3CCC2CC3)cc1	0
O=C(COc1ccccc1F)N1CCN(CCN2C(=O)c3cccc4cccc(c34)C2=O)CC1	0
Cc1cc(NC(=O)CCl)no1	0
